STAT1 inh = STAT1 signaling inhibitors, primary screen, cell-based, HTS, luciferase reporter; hit rate 0.35% among 200,000; NIH 3T3 STAT1-luciferase reporter, IFN-gamma, luminescence; inhibition, % at 5.5 µM;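 active means inhibition above a set limit, the mean inhibition across all tested compounds plus 3 SD, cut at about 34% in these data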;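 further: 0% = IFN-gamma with DMSO and 100% = IFN-gamma with 300 µM nifuroxazide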
NF-kB neuron act = activators of NF-kB expression in neurons, primary screen, cell-based, HTS; human neuronal cells, NF-kB reporter expression; stronger effect = higher value; fold change at 12.5 µM; hit rate 1.6% among 190,000; AID 1239, 2008; in the data active means fold change above about 3.3
STAT3 blocker = IL-6 driven STAT3 reporter inhibitors, primary screen, U3A cells, luciferase, luminescence, MLSCN library. IL-6 STAT3-luciferase reporter; host cell line lacks STAT1. inhibition, % at 5.5 µM. hit rate 0.89% among 190,000. AID 862, 2007;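 active means inhibition above the mean inhibition across all screened compounds plus 3 SD, cut at about 44% in these data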;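 further: 0% = DMSO only wells and 100% = 100 µM nifuroxazide control wells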
APP 5'UTR act = activators of APP 5'UTR luciferase reporter, primary screen, SH-SY5Y cells. SH-SY5Y APP 5'UTR luciferase reporter, luminescence; zero percent = DMSO vehicle wells. AID 1276, 2008. activation, % at 2 µM. hit rate 1% among 190,000;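 active means activation above a set limit, based on mean plus 3 SD of controls, cut at about 140% in these data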
STAT3 activator = IL-6 driven STAT3 reporter potentiators, primary screen, U3A cells, luciferase, luminescence, MLSCN library; hit rate 0.91% among 190,000; AID 871, 2007; activation (% of control), % at 5.6 µM; IL-6 STAT3-luciferase reporter; 100% = signal with IL-6 EC80 alone;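 active means activation above the screen-wide mean of compound activation plus 3 SD, cut at about 130% in these data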;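 further: 0% = background luminescence of wells with medium and substrate only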
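Material: STAT1-lacking human U3A cells, STAT3 luciferase reporter | Benchmarks: IL-6-only wells as 100% reference | Probe or stimulus: IL-6 (33 ng/mL) | Timing: Compound 1 h, then IL-6 6 h at 37 °C | Detection: Luminescence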
STAT1 activator = STAT1 signaling activators, primary screen, cell-based, HTS, luciferase reporter; NIH 3T3 STAT1-luciferase reporter, IFN-gamma, luminescence; 100% = IFN-gamma alone, no compound; AID 932, 2007; hit rate 2.6% among 200,000; activation (% of control), % at 5.5 µM;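 active means activation above the screen-wide mean activation plus 3 SD, cut at about 130% in these data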;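 further: raw ratio to IFN-gamma control signal so 100% means no change and 0% no light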
The depositor's hits bear a star. Most compounds without a hit are left out; they make up all but 5.1% or so of the library.

SMILES | STAT1 inh | NF-kB neuron act | STAT3 blocker | APP 5'UTR act | STAT3 activator | STAT1 activator
Cc1ccc(S(=O)(=O)NCCCCCC(=O)Nc2ccccn2)cc1 | 3 | 1 | 3 | -9 | 103 | 98
O=C(Nc1ccccc1Cl)c1cccs1 | -9 | 1.2 | 15 | 10 | 94 | 108
N#Cc1cc(C#N)c(N2CCN(c3ccccn3)CC2)nc1N | -39 | 0.97 | -16 | 68 | 119 | 136*
COC(=O)c1[nH]c(=O)c2ccccc2c1OCc1ccccc1 | 2 | 3.8* | 6 | 0 | 99 | 99
COCCNC(=O)COc1ccc(Br)cc1Cl | 1 | 1.1 | 3 | 0 | 98 | 99
Oc1cccc2ccc(/C=C/c3c(F)cccc3Cl)nc12 | 0 | 5.4* | -19 | 136* | 120 | 97
COC(=O)c1sc(NC(=O)c2cc(-c3ccccc3)nc3ccccc23)c(C#N)c1C | 7 | 1 | 49* | -8 | 62 | 94
Cc1ccccc1NC(=S)N1CCN(C(=O)c2ccco2)CC1 | -7 | 1 | 5 | -6 | 100 | 105
O=c1[nH]c(N/N=C/c2ccccc2)nc2ccccc12 | -50 | 3 | 31 | 140* | 77 | 145*
CC(CN1CCOCC1)OC(=O)c1ccc2c(c1)OCCO2 (centres undefined) | -42 | 2 | -18 | 33 | 122 | 138*
C/C(=N\Nc1ccc(F)cc1F)c1cccs1 | -33 | 1.4 | 22 | 12 | 86 | 129*
Cc1cc(C)n2c(=O)c3ccc(Cl)cc3nc2c1C#N | -11 | 1.1 | 12 | -4 | 98 | 108
Cc1cccc(OCCCC(=O)O)c1C | 0 | 1 | -3 | -18 | 105 | 100
COc1ccc(-c2nc3cc([N+](=O)[O-])ccc3o2)cc1 | -56 | 5.2* | 25 | 170* | 87 | 150*
O=C(O)c1ccccc1SCc1cn2ccccc2n1 | -2 | 0.96 | -7 | 11 | 109 | 102
CCOC(=O)C1CCCN(c2c(N3CCN(C4CCCCC4)CC3)c(=O)c2=O)C1 (centres undefined) | -3 | 1 | 4 | -7 | 104 | 103
Cc1ccc(/C=C/C(=O)Nc2cccnc2)o1 | -2 | 1 | 6 | 1 | 95 | 102
C=CCN=c1scc(-c2ccc(F)cc2)n1/N=C/c1ccccn1 | -22 | 3.3* | -5 | 47 | 100 | 120
CCCOCn1cc(F)c(=O)[nH]c1=O | -5 | 1.3 | 2 | -6 | 99 | 104
O=C(Nc1nc2ccc(Cl)cc2s1)C1CCCO1 (centres undefined) | -48 | 4.6* | 16 | 102 | 90 | 144*
CCN(CC(=O)c1c(N)n(C)c(=O)n(C)c1=O)c1cccc2ccccc12 | 6 | 0.72 | -31 | 4 | 121 | 95
Clc1ccc(-c2nc(C3CCCCC3)no2)cc1 | -36 | 1.9 | 12 | 108 | 99 | 132*
CC(C)NC(=O)c1ccc2c(=O)n(CC3CCCO3)c(=S)[nH]c2c1 (centres undefined) | -4 | 1.1 | 15 | 13 | 96 | 103
COc1cc(NC(=O)c2ccc3c(c2)OCCO3)ccc1NC(=O)c1cccs1 | -10 | 0.74 | 21 | 12 | 84 | 108
COc1cc(CSC)nc(-c2ccccc2)n1 | 9 | 1.1 | 13 | -4 | 92 | 90
SMILES | STAT1 inh | NF-kB neuron act | STAT3 blocker | APP 5'UTR act | STAT3 activator | STAT1 activator
CC(C)n1c(/C=C/c2ccccc2)nc2ccccc21 | -14 | 1.4 | 9 | 51 | 91 | 113
CN(C)c1ccc(/C=N\NC(=O)c2csnn2)cc1 | -14 | 3.4* | 37 | 9 | 72 | 112
O=C(Nc1ccccc1)N1CCC(c2ccccc2)C1 (centres undefined) | -41 | 3.1 | 13 | 78 | 90 | 138*
CN=c1scc(C)n1/N=C/c1ccc(O)cc1 | -16 | 12* | 25 | 93 | 85 | 114
Cc1ccc(-c2noc(CSc3ccccc3)n2)cc1 | -19 | 4.4* | 0 | 170* | 102 | 118
Cc1ccc(SCC(=O)Nc2ccc(N3CCN(C)CC3)c(F)c2)cc1 | -36 | 2.4 | 6 | 32 | 99 | 133*
Cc1cc(C)n(C(CC(=O)O)C(=O)O)n1 (centres undefined) | -6 | 1 | 6 | 139* | 100 | 105
Cc1ccc(-c2nc3ccccc3s2)cc1NC(=S)NC(=O)c1ccccc1 | -6 | 6.8* | -15 | 178* | 118 | 106
NC(=O)c1sc2nccc(Nc3ccccc3)c2c1N | 8 | 1.3 | 14 | -10 | 92 | 94
Cc1ccccc1Nc1nc(N)nc(CSc2nc3ccccc3c(=O)n2C)n1 | 8 | 0.58 | 19 | -7 | 88 | 93
O=C(Nc1nccs1)c1cnccn1 | 4 | 1.3 | 8 | 11 | 97 | 96
CNc1nc(-c2ccc(Cl)cc2)cs1 | -33 | 2.4 | 7 | 83 | 100 | 132*
O=C(N/N=C/c1ccc2c(c1)OCO2)c1ccc(Br)o1 | -46 | 3.5* | -19 | 51 | 111 | 142*
CCC(C)(C)n1nnnc1C(c1cccs1)N1CCc2ccccc21 (centres undefined) | -4 | 0.9 | -3 | 18 | 105 | 104
COc1ccccc1Nc1nc(-c2sc(NC(=O)c3ccc([N+](=O)[O-])cc3)nc2C)cs1 | 6 | 0.9 | 16 | 57 | 88 | 94
CC1CN(C(=O)c2cccc(COc3ccc(Br)cc3)c2)CC(C)O1 (centres undefined) | -27 | 2.5 | -21 | 72 | 120 | 124
CC(C)=CCC(C)(C)CNC(=O)NC1CCCCC1 | -7 | 1.3 | 14 | -13 | 91 | 106
COc1ccc(Nc2cccc(Cl)c2)c(C(=O)O)c1 | -7 | 3.6* | 4 | -7 | 95 | 106
O=C(Nc1ccccc1F)c1ccc(CSc2ncccn2)cc1 | -43 | 3.1 | 7 | 155* | 100 | 138*
Cc1cc(N2CCCCC2)n2nc(C)c(-c3ccccc3)c2n1 | -9 | 1.4 | 4 | 1 | 99 | 108
Cc1nc2cc(NC(=O)Nc3ccc(N4CCOCC4)cc3)ccc2n1C | -3 | 0.94 | 16 | 8 | 91 | 103
COC(=O)c1cc(-c2cccs2)[nH]n1 | -5 | 1.5 | 15 | 12 | 90 | 104
COc1ccc(C(=O)NCc2ccc(-c3nc4ccccc4s3)cc2)cc1OC | -22 | 1.7 | 12 | 52 | 94 | 121
CCCOc1ccc(OCCSc2ncccn2)cc1 | -39 | 4.2* | 12 | 124 | 94 | 135*
